Assay results as given in ChEMBL document CHEMBL1136217, “Mapping the kinase domain of Janus Kinase 3” (Bioorg Med Chem Lett, 2003).
pIC50: −log10 of the molar value. The source made the active and inactive calls. No cut-off for these calls is given here.

How the values were obtained:
[1] = target: T1, Tyrosine-protein kinase JAK3 (Homo sapiens, UniProt P52333); test: Inhibitory activity against Janus Kinase 3 protein tyrosine kinase.
T1 sequence (P52333 whole entry): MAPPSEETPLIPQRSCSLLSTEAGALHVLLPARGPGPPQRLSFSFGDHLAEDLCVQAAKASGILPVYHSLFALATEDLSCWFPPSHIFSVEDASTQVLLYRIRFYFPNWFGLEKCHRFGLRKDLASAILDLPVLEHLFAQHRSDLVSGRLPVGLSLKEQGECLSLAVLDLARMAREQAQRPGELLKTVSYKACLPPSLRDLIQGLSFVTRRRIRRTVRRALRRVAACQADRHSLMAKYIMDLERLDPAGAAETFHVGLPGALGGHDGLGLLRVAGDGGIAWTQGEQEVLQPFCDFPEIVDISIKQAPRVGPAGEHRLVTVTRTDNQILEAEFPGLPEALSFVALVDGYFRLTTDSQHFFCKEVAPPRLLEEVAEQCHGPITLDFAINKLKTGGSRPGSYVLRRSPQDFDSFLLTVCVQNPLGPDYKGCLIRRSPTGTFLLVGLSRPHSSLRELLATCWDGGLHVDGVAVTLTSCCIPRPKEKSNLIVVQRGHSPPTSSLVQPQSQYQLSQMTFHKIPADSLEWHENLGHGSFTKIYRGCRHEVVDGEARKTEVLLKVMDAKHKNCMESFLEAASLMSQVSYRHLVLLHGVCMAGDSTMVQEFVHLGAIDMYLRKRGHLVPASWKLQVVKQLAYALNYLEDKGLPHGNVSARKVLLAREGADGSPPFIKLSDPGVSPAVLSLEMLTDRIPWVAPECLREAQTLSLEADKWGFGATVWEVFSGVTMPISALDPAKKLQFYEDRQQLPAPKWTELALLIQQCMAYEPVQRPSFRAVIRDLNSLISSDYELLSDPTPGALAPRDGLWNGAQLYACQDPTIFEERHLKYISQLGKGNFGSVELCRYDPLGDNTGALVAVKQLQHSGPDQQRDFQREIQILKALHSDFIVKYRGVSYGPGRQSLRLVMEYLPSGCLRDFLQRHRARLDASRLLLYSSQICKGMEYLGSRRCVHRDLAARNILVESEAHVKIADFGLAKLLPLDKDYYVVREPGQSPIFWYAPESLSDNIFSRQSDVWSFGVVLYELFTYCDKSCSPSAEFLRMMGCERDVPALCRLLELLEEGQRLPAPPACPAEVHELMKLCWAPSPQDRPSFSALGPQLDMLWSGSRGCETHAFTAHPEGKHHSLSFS

CTLL [2] = test: Inhibitory activity against IL-2 induced proliferation of mouse CTLL cells; type: functional, cell-based
T-cell [3] = test: Inhibitory activity against IL-2 induced proliferation of human T-cells; type: functional, cell-based
[4] = target: Tyrosine-protein kinase JAK3 (Mus musculus) (UniProt Q62137); conditions: at 3 µM
[5] = Cp max following ip administration at 1 mg/kg; type: ADME, organism-based; parameters: dose 1 mg/kg, route intraperitoneal; conditions: plasma, read-out: Cp max
[6] = Terminal T1/2 following ip administration at 1 mg/kg; type: ADME, organism-based; parameters: dose 1 mg/kg, route intraperitoneal; conditions: in vivo
[7] = T max following ip administration at 1 mg/kg; type: ADME, organism-based; parameters: dose 1 mg/kg, route intraperitoneal; conditions: in vivo
[8] = Area under curve (AUC) following ip administration at 1 mg/kg; type: ADME, organism-based; parameters: dose 1 mg/kg, route intraperitoneal; conditions: in vivo
T-cell [9] = test: Inhibitory activity against IL-2 induced proliferation in human T-cells; type: functional, cell-based
CTLL [10] = test: Inhibitory activity against IL-2 induced proliferation in mouse CTLL cells; type: functional, cell-based
Summary of the method: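 Murine CTLL cells were seeded at 2 × 10^4 per well without IL-2 for 6 h. At time zero, recombinant human IL-2 (10 U/mL) and inhibitor in DMSO (0.5% final) were added. [3H]-thymidine (1 µCi/well) was added at 18 h, and cells were harvested at 24 h. Proliferation was read as incorporated radioactivity by scintillation counting.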

Chain of Tyrosine-protein kinase JAK3 (Mus musculus) (Q62137 whole entry, looked up): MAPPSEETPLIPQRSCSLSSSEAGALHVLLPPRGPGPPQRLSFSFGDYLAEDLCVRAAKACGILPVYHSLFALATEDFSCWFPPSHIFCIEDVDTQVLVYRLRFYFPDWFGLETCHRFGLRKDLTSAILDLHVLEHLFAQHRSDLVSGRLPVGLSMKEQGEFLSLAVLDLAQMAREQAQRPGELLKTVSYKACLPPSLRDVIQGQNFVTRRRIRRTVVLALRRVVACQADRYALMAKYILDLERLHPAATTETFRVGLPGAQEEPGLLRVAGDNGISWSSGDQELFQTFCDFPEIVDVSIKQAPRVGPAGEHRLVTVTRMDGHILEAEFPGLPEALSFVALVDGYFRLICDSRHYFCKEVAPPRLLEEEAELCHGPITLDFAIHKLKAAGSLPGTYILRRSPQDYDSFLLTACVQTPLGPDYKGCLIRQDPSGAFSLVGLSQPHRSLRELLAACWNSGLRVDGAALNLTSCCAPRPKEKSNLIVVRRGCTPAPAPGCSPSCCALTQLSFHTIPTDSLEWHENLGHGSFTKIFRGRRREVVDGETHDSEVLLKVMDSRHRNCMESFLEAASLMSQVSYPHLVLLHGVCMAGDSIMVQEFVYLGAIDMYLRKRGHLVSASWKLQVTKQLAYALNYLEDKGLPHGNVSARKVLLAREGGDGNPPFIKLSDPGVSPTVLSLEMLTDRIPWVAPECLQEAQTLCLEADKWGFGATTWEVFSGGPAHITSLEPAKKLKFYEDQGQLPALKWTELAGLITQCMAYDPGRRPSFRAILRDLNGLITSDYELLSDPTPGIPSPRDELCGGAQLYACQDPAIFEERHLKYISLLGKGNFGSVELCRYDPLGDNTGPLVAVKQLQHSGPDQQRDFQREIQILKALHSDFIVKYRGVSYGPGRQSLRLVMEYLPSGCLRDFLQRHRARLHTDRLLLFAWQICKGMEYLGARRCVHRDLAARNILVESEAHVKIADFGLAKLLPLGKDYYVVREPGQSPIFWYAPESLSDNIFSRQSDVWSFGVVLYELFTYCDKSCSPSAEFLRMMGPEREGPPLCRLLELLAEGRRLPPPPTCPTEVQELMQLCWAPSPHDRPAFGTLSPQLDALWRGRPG

Compound: O=C1Nc2ccc(C(=O)c3cccs3)cc2/C1=C/C(=O)c1ccc[nH]1
- pIC50 [1]: 6.59

Compound: O=C1Nc2ccc(C(=O)c3cccnc3)cc2/C1=C/c1ccc[nH]1
- pIC50 [1]: 6.77

Compound: O=C1Nc2ccc(-c3cccnc3)nc2/C1=C/c1ccc[nH]1
- pIC50 [1]: 6.63
- pIC50 (CTLL [2]): 6.04
- pIC50 (T-cell [3]): 6.15
- inhibition [4]: Active

Compound: CS(=O)(=O)c1ccc(/C=C2\C(=O)Nc3ccc(C(=O)c4cccs4)cc32)cc1
- pIC50 [1]: 5.15

Compound: O=C1Nc2cnc(-c3cccnc3)cc2/C1=C/c1ccc[nH]1
- pIC50 (CTLL [2]): 6.35
- Cmax [5]: 700 ng/mL
- half-life [6]: 3.3 h
- pIC50 (T-cell [3]): 7.52
- Tmax [7]: 0.5 h
- AUC [8]: 4580 ng·h/mL

Compound: O=C1Nc2ccc(C(=O)O)cc2/C1=C/c1ccc[nH]1
- pIC50 [1]: 6.67

Compound: O=C1Nc2ccc(C(=O)c3cccs3)cc2/C1=C/c1ccc[nH]1
- pIC50 [1]: 7.59

Compound: CN(C)c1ccc(/C=C2\C(=O)Nc3ccc(C(=O)c4cccs4)cc32)cc1
- pIC50 [1]: 6.70

Compound: O=C1Nc2ccc(NC(=O)c3ccccc3)cc2/C1=C/c1ccc[nH]1
- pIC50 [1]: 6.06

Compound: O=C1Nc2ccc(-c3cccnc3)cc2/C1=C/c1ccc[nH]1
- Cmax [5]: 600 ng/mL
- half-life [6]: 3 h
- Tmax [7]: 0.5 h
- AUC [8]: 7690 ng·h/mL

Compound: O=C1Nc2ccc(C(=O)c3cccs3)cc2/C1=C/c1ccc(F)cc1
- pIC50 [1]: 5.31

Compound: O=C1Nc2ccc(C(=O)c3cccs3)cc2/C1=C/c1ccccc1
- pIC50 [1]: 5.64

Compound: O=C1Nc2ncc(-c3cccnc3)cc2/C1=C/c1ccc[nH]1
- pIC50 (T-cell [9]): 5.70
- pIC50 (CTLL [10]): 5.64

Compound: O=C1Nc2ccc(C(O)c3cccs3)cc2/C1=C/c1ccc[nH]1 (centres undefined)
- pIC50 [1]: 6.72

Compound: O=C1Nc2ccc([N+](=O)[O-])cc2/C1=C/c1ccc[nH]1
- pIC50 [1]: 6.15

Compound: CC(=O)Nc1ccc(/C=C2\C(=O)Nc3ccc(C(=O)c4cccs4)cc32)cc1
- pIC50 [1]: 6.15

Compound: CN(C)C(=O)c1ccc2c(c1)/C(=C/c1ccc[nH]1)C(=O)N2
- pIC50 [1]: 6.68
